Screening data deposited in PubChem BioAssay by SRMLSC.
RAM network inh: blocks the yeast RAM network; 1.8% of 190,000 active; inhibition, % at 50 µM; S. cerevisiae dse1pr::URA3 reporter, 5-FOA growth OD615, 2 d; analog-sensitive cbk1-as2 kinase mutant strain;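 active = inhibition above a set limit, 3 SD over mean compound inhibition, cut at about 8.4% in these data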;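 note: 0% = DMSO-only wells with no growth and 100% = 10 µM 1-NA-PP1 full growth; inhibition rescues growth on 5-FOA so higher OD means more RAM inhibition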
Yeast lifespan up: extends the lifespan of yeast; S. cerevisiae growth with nicotinamide, OD615; deaD strain in restrictive glucose medium; inhibition of the nicotinamide effect, % at 10 µM; 0.68% of 130,000 active; AID 775;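 active = inhibition above a set limit, placed 3 SD over the median of all compounds, cut at about 26% in these data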;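 note: 0% = nicotinamide-treated wells and 100% = cells grown without nicotinamide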
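assay system = DeaD-strain S. cerevisiae | buffer or medium = restrictive glucose medium | reagent = 1.5 mM nicotinamide | compound = 10 µM single point, 0.25% DMSO | incubation = 48 h compound exposure at 30 °C, humidified | signal = OD615 measurement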
BB579 growth dn: yeast BB579 growth reduction in restrictive medium. inhibition, % at 10 µM. AID 804. S. cerevisiae BB579 growth, OD615, 48 h. 0.51% of 140,000 active;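 active = inhibition above a set limit, 3 SD over the mean compound inhibition, cut at about 44% in these data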
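Test system: DeaD yeast strain BB579 / Buffer or medium: restrictive glucose-based CSMM-D medium / Doses: single 10 µM dose / Schedule: 4 h cell preincubation, 48 h compound exposure, 30 °C humidified / Technique: culture absorbance at 615 nm / Controls: amphotericin B positive control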
RAM 5-FOA: restores 5-FOA growth of efflux-deficient yeast | shares compounds with RAM network inh | S. cerevisiae efflux-deficient reporter strain, 5-FOA growth OD615, 2 days | max inhibition, % | 1,200 tested, under 10 active | AID 1305; call rule not given here;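 note: plate controls were vehicle for no effect and reference inhibitor for full effect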
Numbers without * were called inactive. Rows were chosen to be rich in hits. Some 2.6% of all compounds tested hit in one or more screens of this group.

`O=C(COc1ccccc1)Nc1ccccc1Oc1ccccc1` gave RAM network inh 2, Yeast lifespan up 2 and BB579 growth dn -17.
COc1cc(NC(=O)C2CC2)c(OC)cc1NC(=O)CCC(=O)NC1CCN(Cc2ccccc2)CC1 was read as RAM network inh 2.
`O=c1c(Cc2c(F)cccc2Cl)c(O)ccn1CCc1c[nH]c2ccccc12` gave RAM network inh 4.
`Cc1ccc(-c2csc(N(CC3CCCO3)C(=O)c3ccco3)n2)cc1` (stereo not drawn) gave RAM network inh 13*, Yeast lifespan up -4, BB579 growth dn -49 and RAM 5-FOA 3.
COc1ccc(-c2nc3ccccc3c(=O)n2CCOc2c(C)cccc2C)cc1 was read as RAM network inh 17*, Yeast lifespan up 13, BB579 growth dn -53 and RAM 5-FOA 6.
CCOC(=O)CNC(=S)n1ncnc1N was read as RAM network inh 1.
For CN1CCN(S(=O)(=O)c2cccc(C(=O)NCc3ccc(Cl)cc3)c2)CC1 the results were RAM network inh 0.
Cc1cc(C)n(CCNc2nc3nonc3nc2N2CCCCC2)n1 was read as RAM network inh 0.
`O=C(O)CCCCn1c(SCc2ccccc2Cl)nc2ccsc2c1=O` gave RAM network inh 17* and RAM 5-FOA 1.
CCOC(=O)c1cc2c(C)nn(-c3ccccc3)c2s1 was read as RAM network inh 4 and BB579 growth dn -28.
`Cc1cccc(C)c1OCc1nc2ccccc2c(=O)n1/N=C/c1ccc(OCC(=O)O)cc1` gave RAM network inh 1, Yeast lifespan up -2 and BB579 growth dn -25.
Screening O=C(COC(=O)c1cc(Cl)ccc1[N+](=O)[O-])Nc1cccc2ccccc12 returned RAM network inh 5, Yeast lifespan up -5 and BB579 growth dn -30.
Cc1cc(C)c(S(=O)(=O)NCc2ccc3c(c2)cc(C)n3C)c(C)c1 was read as RAM network inh 14*, Yeast lifespan up 9, BB579 growth dn -43 and RAM 5-FOA 2.
COc1ccc(-c2ccc(-c3noc(-c4ccccc4C)n3)c(OC)n2)cc1 was read as RAM network inh 16*, Yeast lifespan up -5, BB579 growth dn -58 and RAM 5-FOA 4.
Screening O=C(c1cccc(N2C(=O)C3CC=CCC3C2=O)c1)N1CCCc2ccccc21 (stereo not drawn) returned RAM network inh 1.
For CCOc1ccc(S(=O)(=O)Nc2nc3ccc(OC)cc3s2)cc1 the results were RAM network inh 12*, Yeast lifespan up 3, BB579 growth dn -40 and RAM 5-FOA 3.
`Cc1ccc(NC(=O)CN(C)C(=O)c2cc3ccccc3o2)cc1` gave RAM network inh 2.
`COc1ccc(-c2nnc(SC(C)C(=O)Nc3cccc(Cl)c3)o2)cc1` (stereo not drawn) gave RAM network inh 15*, Yeast lifespan up -8, BB579 growth dn -41 and RAM 5-FOA 2.
Screening COc1ccc(-c2nc(C#N)c(N3CCc4ccccc4C3)o2)cc1OC returned RAM network inh 2, Yeast lifespan up -8 and BB579 growth dn -25.
For CCCN1C(=O)/C(=c2\sc3nc(=O)c(Cc4ccc(C)cc4)nn3c2=O)c2ccccc21 the results were RAM network inh 12* and RAM 5-FOA 4.
CCCc1ncc(C(O)c2ccccc2OC)n1C (stereo not drawn) was read as RAM network inh 2.
CCOc1ccc(S(=O)(=O)N/N=C2/CC(c3ccccc3)Oc3ccccc32)cc1 (stereo not drawn) was read as RAM network inh 1, Yeast lifespan up -18 and BB579 growth dn 4.
For CCc1ccccc1NC(=O)N1CCC(NC(=O)C(Cc2ccccc2)NC(C)=O)CC1 (stereo not drawn) the results were RAM network inh 0.
Screening O=C(O)c1ccccc1Nc1ccccc1C(=O)O returned RAM network inh 4, Yeast lifespan up -13 and BB579 growth dn -7.
`O=C(CNC(=O)c1cccc(OC(F)F)c1)OCc1cc(=O)n2cc(Br)ccc2n1` gave RAM network inh 3, Yeast lifespan up -3 and BB579 growth dn -47.
Screening Cc1ccc(Cc2ccc(C(=O)NNC(N)=S)o2)cc1 returned RAM network inh 0.
Cn1c(Oc2ccc(F)cc2)c(C=O)c2ccccc21 was read as RAM network inh 1.
Cc1ccc(Oc2nc(CN3CCOCC3)nc3sc4c(c23)CCC(C)C4)cc1 (stereo not drawn) was read as RAM network inh -1, Yeast lifespan up 14 and BB579 growth dn 6.
`CCCNC(=O)c1ccccc1NC(=O)c1ccc(CSc2ccccc2)cc1` gave RAM network inh 13*, Yeast lifespan up -7, BB579 growth dn -21 and RAM 5-FOA 5.
`COc1ccc(C(=O)Nc2cc(OCc3ccccc3)c(Cl)cc2Cl)cc1` gave RAM network inh 15*, Yeast lifespan up -1, BB579 growth dn -25 and RAM 5-FOA 2.
For CCOc1ccc(C2SCC(=O)N2c2c(C)n(C)n(-c3ccccc3)c2=O)cc1 (stereo not drawn) the results were RAM network inh 2, Yeast lifespan up -3 and BB579 growth dn -41.
Screening COc1ccc(/C=C2\SC(=S)N(CC(=O)OCC(=O)Nc3ccc([N+](=O)[O-])cc3OC)C2=O)cc1 returned RAM network inh 18* and RAM 5-FOA 8.
For CCCn1ncc(CN2CCC(CO)(CC3CCCCO3)CC2)c1C (stereo not drawn) the results were RAM network inh 0.
For O=[N+]([O-])/C=C\c1ccc(N2CCCC2)c(F)c1 the results were RAM network inh 0.
Screening CCCn1c2ccccc2c2cc(C(=O)O)ccc21 returned RAM network inh 3, Yeast lifespan up -10 and BB579 growth dn 12.
Screening CC1CN(Cc2nnc(-c3ccccc3)o2)CC(C)O1 (stereo not drawn) returned RAM network inh 1.
Screening O=C1CCC(/C=C/c2ccccc2)=NN1Cc1ccccc1Cl returned RAM network inh 23*, Yeast lifespan up -6, BB579 growth dn -81 and RAM 5-FOA 1.
CCOC(=O)c1c(NC(=O)CSc2nnnn2-c2ccc(OC)cc2)sc(C)c1C was read as RAM network inh 12*, Yeast lifespan up -4, BB579 growth dn 42 and RAM 5-FOA 2.
`CCOCC(=O)NCc1ccc2c(c1)OCO2` gave RAM network inh 1, Yeast lifespan up -6 and BB579 growth dn -22.
`CCCCCCCCNC(=O)/C(C#N)=C/c1ccc(SC)cc1` gave RAM network inh 12*, Yeast lifespan up 7, BB579 growth dn -57 and RAM 5-FOA 3.
For NC(=O)CN(c1ccccc1)C1SC(=O)N(Cc2ccccc2)C1=O (stereo not drawn) the results were RAM network inh 8, Yeast lifespan up -8 and BB579 growth dn -9.
For O=C(NCc1ccccc1)/C(=C/c1ccc(OC(F)F)cc1)c1ccccc1 the results were RAM network inh 12*, Yeast lifespan up -1, BB579 growth dn -10 and RAM 5-FOA 2.
Screening CCOc1ncccc1C(=O)OC(C)C(=O)NC(=O)NC1CCCCC1 (stereo not drawn) returned RAM network inh 0.
